“And” between values parts separate entries of the source, which are not always exact repeats. Equal values may be shown once.
Legend:
Format in all cases: functional, Mus musculus
[1] = system: B16; test: Compound was evaluated in vivo for antitumor activity against B16 melanoma after injecting the compound intravenously for total dose
[2] = system: B16; test: Compound was evaluated in vivo for antitumor activity against B16 melanoma after injecting the compound intravenously for change in body weight.
Outline: (§1)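 30-60 mg tumor fragments implanted sc by trocar on day 0 into C57Bl/6-derived hosts (B16) or C3H/He-derived hosts (16/C). Drug given iv on days 6, 9 and 13 (B16) or 6, 9 and 12 (16/C), 10 mice per group. Tumors measured by caliper. T/C % taken from median tumor burden of treated vs control groups on day 15 (B16) or day 14 (16/C). Body weight change per mouse recorded at nadir.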

[3] = system: B16; test: Compound was evaluated in vivo for antitumor activity against B16 melanoma 2 after injecting the compound intravenously for toxicity related death.
[4] = system: B16; test: Compound was evaluated in vivo for antitumor activity against B16 melanoma 1 after injecting the compound intravenously for median tumor burden
[5] = system: L1210; test: Compound was evaluated in vivo for antitumor activity after intraperitoneal administration against L1210(935) for total dose at an optimal dose of 0.4 mg/kg/injection at 1-4 day schedule.
Outline: (§2)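 L1210 leukemia, maintained in DBA/2 mice, was given ip as 10⁵ cells on day 0 to F1 hybrid or strain-of-origin mice over 18 g, in groups of 8. Dosing was ip from day 1, and mortality was checked daily. Median day of death counts dying mice only. %ILS = 100×(treated − control median day of death)/control median. Tumor-free survivors were counted on day 60. Weight change is g/mouse at nadir.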

[6] = system: L1210; test: Compound was evaluated in vivo for antitumor activity after intraperitoneal administration against L1210(935) for mortality range at an optimal dose of 1 mg/kg/injection at 1 day schedule.; outline: as §2
[7] = system: L1210; test: Compound was evaluated in vivo for antitumor activity after intraperitoneal administration against L1210(935) for median day of death at an optimal dose of 0.2 mg/kg/injection at 1-4 day schedule.; outline: as §2
[8] = system: L1210; test: Compound was evaluated in vivo for antitumor activity after intraperitoneal administration against L1210(935) for tumor free survivors at an optimal dose of 1 mg/kg/injection at 1 day schedule.; outline: as §2
[9] = system: L1210; test: Compound was evaluated in vivo for antitumor activity after intraperitoneal administration against L1210(935)for change in body weight at an optimal dose of 0.125 mg/kg/injection at 1,4,7,11day schedule.; outline: as §2
[10] = system: L1210; test: Compound was evaluated in vivo for antitumor activity after intraperitoneal administration against L1210(935)for change in body weight at an optimal dose of 0.4 mg/kg/injection at 1-4 day schedule.; outline: as §2
[11] = system: L1210; test: Compound was evaluated in vivo for antitumor activity after intraperitoneal administration against L1210(935)for change in body weight at an optimal dose of 0.5 mg/kg/injection at 1 day schedule.; outline: as §2
[12] = system: L1210; test: Compound was evaluated in vivo for antitumor activity after intraperitoneal administration against L1210(935) for tumor free survivors at an optimal dose of 0.5 mg/kg/injection at 1 day schedule.; outline: as §2
[13] = system: P388; test: Compound was evaluated in vivo for antitumor activity after intraperitoneal administration against P388/L-PAM(14) for median day of death at an optimal dose of 0.1 mg/kg/injection at 1,2,3,4 day schedule.
[14] = system: P388; test: Compound was evaluated in vivo for antitumor activity after intraperitoneal administration against P388/L-PAM(14) for median day of death at an optimal dose of 0.25 mg/kg/injection at 1,4,7,11 day schedule.
[15] = system: P388; test: Compound was evaluated in vivo for antitumor activity after intraperitoneal administration against P388/L-PAM(14) for median day of death at an optimal dose of 0.2 mg/kg/injection at 1,2,3,4 day schedule.
[16] = system: P388; test: Compound was evaluated in vivo for antitumor activity after intraperitoneal administration against P388/L-PAM(14) for median day of death at an optimal dose of 0.5 mg/kg/injection at 1,4,7,11 day schedule.
[17] = system: P388; test: Compound was evaluated in vivo for antitumor activity after intraperitoneal administration against P388/L-PAM(14) for mortality range at an optimal dose of 0.2 mg/kg/injection at 1,2,3,4 day schedule.
[18] = system: P388; test: Compound was evaluated in vivo for antitumor activity after intraperitoneal administration against P388/L-PAM(14) for tumor free survivors at an optimal dose of 0.1 mg/kg/injection at 1,2,3,4 day schedule.
[19] = system: P388; test: Compound was evaluated in vivo for antitumor activity after intraperitoneal administration against P388/L-PAM(14) for tumor free survivors at an optimal dose of 0.25 mg/kg/injection at 1,4,7,11 day schedule.
[20] = system: P388; test: Compound was evaluated in vivo for antitumor activity after intraperitoneal administration against P388/L-PAM(14) for tumor free survivors at an optimal dose of 0.5 mg/kg/injection at 1,4,7,11 day schedule on day 60
[21] = system: P388; test: Compound was evaluated in vivo for antitumor activity after intraperitoneal administration against P388/L-PAM(14) for tumor free survivors at an optimal dose of 1 mg/kg/injection
[22] = system: P388; test: Compound was evaluated in vivo for antitumor activity after intraperitoneal administration against P388/L-PAM(14) for total dose at an optimal dose of 0.1 mg/kg/injection at 1,2,3,4 day schedule.
[23] = system: P388; test: Compound was evaluated in vivo for antitumor activity after intraperitoneal administration against P388 (1303) for total dose at an optimal dose of 0.75 mg/kg/injection
[24] = system: P388; test: Compound was evaluated in vivo for antitumor activity after intraperitoneal administration against P388/L-PAM(14) for mortality range at an optimal dose of 0.4 mg/kg/injection at 1,2,3,4 day schedule.
[25] = system: P388; test: Compound was evaluated in vivo for antitumor activity after intraperitoneal administration against P388/L-PAM(14) for change in body weight at an optimal dose of 0.5 mg/kg/injection at 1,4,7,11 day schedule.
[26] = system: P388; test: Compound was evaluated in vivo for antitumor activity after intraperitoneal administration against P388/L-PAM(14) for total dose at an optimal dose of 0.5 mg/kg/injection at 1,4,7,11 day schedule.
[27] = system: P388; test: Compound was evaluated in vivo for antitumor activity after intraperitoneal administration against P388/L-PAM(14) for total dose at an optimal dose of 1 mg/kg/injection
[28] = system: P388; test: Compound was evaluated in vivo for antitumor activity after intraperitoneal administration against P388/L-PAM(14) for mortality range at an optimal dose of 0.5 mg/kg/injection at 1,4,7,11 day schedule.
[29] = system: P388; test: Compound was evaluated in vivo for antitumor activity after intraperitoneal administration against P388 (1313) for median day of death at an optimal dose of 1 mg/kg/injection
[30] = system: P388; test: Compound was evaluated in vivo for antitumor activity after intraperitoneal administration against P388 (1313) for tumor free survivors at an optimal dose of 0.5 mg/kg/injection on day 60
[31] = Compound was evaluated in vivo for antitumor activity against mammary adenocarcinoma 16/C after injecting the compound intravenously for change in body weight.; outline: as §1

CN(C)CCCNc1ncnc2c1C(=O)C(N1CC1)=C(N1CC1)C2=O
Total dose [1]: 1.2 mg/kg | Change in body weight [2]: 0.9 g mouse-1 and 0.8 g mouse-1 | Toxicity [3]: 0 | Tumor burden [4]: 27.8 | Total dose [5]: 1.6 mg/kg | Mortality [6]: 16 days | Median day of death [7]: 14 | Survivors [8]: 0 | Change in body weight [9]: 2.7 g mouse-1 | Change in body weight [10]: 0.3 g mouse-1 | Change in body weight [11]: 0.3 g mouse-1 | Survivors [12]: 0 | Median day of death [13]: 14 | Median day of death [14]: 16.5 | Median day of death [15]: 19 | Median day of death [16]: 22.5 | Mortality [17]: 20 days | Survivors [18]: 0 | Survivors [19]: 0 | Survivors [20]: 0 | Survivors [21]: 0 | Total dose [22]: 0.4 mg/kg | Optimal dose [23]: 0.75 mg/kg | Mortality [24]: 27 days | Change in body weight [25]: 0.7 g mouse-1 | Total dose [26]: 2 mg/kg | Total dose [27]: 1 mg/kg | Mortality [28]: 32 days | Median day of death [29]: 19 | Survivors [30]: 0 | Change in body weight [31]: 0.5 g mouse-1 and 1 g mouse-1

Source: ChEMBL document CHEMBL1125740, “Heterocyclic quinones. 17. A new in vivo active antineoplastic drug: 6,7-bis(1-aziridinyl)-4-[[3-(N,N-dimethylamino)propyl]amino]-5,8- quinazolinedione” (J Med Chem, 1991)
